Experimental data: PMC6904512 (Molecular microbiology, 2019)

Assays:
EcIMPDH/D243G = EcIMPDH/D243G (Escherichia coli, UniProt P0ADG7, D243G); assay: biochemical; assay type: biochemical
EcIMPDH/WT = EcIMPDH/WT (Escherichia coli, UniProt P0ADG7); assay: biochemical; assay type: biochemical
AbIMPDH = AbIMPDH (Acinetobacter baumannii, UniProt D0CF46); assay: biochemical; assay type: biochemical
[1] = test system: E. coli strains containing WT and mutant IMPDH; assay: Growth of engineered E. coli strains with WT or mutant IMPDH; assay type: cell-based, Escherichia coli
Summary of the method: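 E. coli strains carrying WT or mutant IMPDH (guaB) were precultured overnight to saturation in M9 + 1 mM IPTG + 2 g/L glucose. They were diluted 100-fold into M9 salts with 300 mg/L thiamine, 1 mM IPTG and the carbon source; for coumarate, 1 g/L with or without 5 mg/L guanosine (~18 μM). Triplicate cultures were read at OD600 in a plate reader, growth rates were curve-fitted, and standard deviation was taken over three biological replicates.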

EcIMPDH/D243G, sequence (P0ADG7 whole entry D243G): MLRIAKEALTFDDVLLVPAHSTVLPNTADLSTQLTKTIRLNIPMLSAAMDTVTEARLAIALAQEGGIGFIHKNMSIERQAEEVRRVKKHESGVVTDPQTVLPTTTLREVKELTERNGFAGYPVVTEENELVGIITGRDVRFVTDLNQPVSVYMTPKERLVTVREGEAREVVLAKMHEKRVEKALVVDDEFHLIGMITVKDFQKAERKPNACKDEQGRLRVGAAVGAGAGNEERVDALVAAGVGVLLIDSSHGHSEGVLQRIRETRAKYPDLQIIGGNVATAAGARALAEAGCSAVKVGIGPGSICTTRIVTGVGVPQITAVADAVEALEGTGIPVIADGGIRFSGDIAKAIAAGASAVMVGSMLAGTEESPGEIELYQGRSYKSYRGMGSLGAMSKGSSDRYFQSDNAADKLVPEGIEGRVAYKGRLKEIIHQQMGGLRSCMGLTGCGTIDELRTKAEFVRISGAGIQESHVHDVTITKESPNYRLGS
EcIMPDH/WT, sequence (P0ADG7 whole entry): as the sequence (P0ADG7 whole entry D243G) above, with G243D counted along it

## O=Cc1ccc(O)cc1 [4-hydroxybenzaldehyde]
EcIMPDH/D243G; D243G EcIMPDH
  Inhibition mechanism with respect to IMP: uncompetitive inhibitor
  Inhibition mechanism with respect to NAD+: noncompetitive (mixed) inhibitor
EcIMPDH/D243G; Ki,app(4HB), EcIMPDH/D243G, 20 nM enzyme, 12 μM IMP, 500 μM NAD+, pH 7.0
  Ki: 1.25 ± 0.05 mM
EcIMPDH/WT; Ki,app(4HB), EcIMPDH/WT, 20 nM enzyme, 12 μM IMP, 500 μM NAD+, pH 7.0
  Ki: 320 ± 30 µM
EcIMPDH/WT; wild type EcIMPDH
  Inhibition mechanism with respect to IMP: uncompetitive inhibitor
  Inhibition mechanism with respect to NAD+: noncompetitive (mixed) inhibitor
AbIMPDH
  Ki: 720 ± 30 µM

## NC(=O)c1ccc[n+]([C@@H]2O[C@H](COP(=O)([O-])OP(=O)(O)OC[C@H]3O[C@@H](n4cnc5c(N)ncnc54)[C@H](O)[C@@H]3O)[C@@H](O)[C@H]2O)c1 [NAD]
EcIMPDH/D243G; EcIMPDH/D243G, substrate inhibition by NAD, fixed 1.2 mM IMP
  Kii(NAD): 3500 ± 690 µM
EcIMPDH/D243G; read-out: Km(NAD), EcIMPDH/D243G, fixed 1.2 mM IMP, 50 nM enzyme
  Km: 210 ± 40 µM
EcIMPDH/WT; EcIMPDH/WT, substrate inhibition by NAD, fixed 1.2 mM IMP
  Kii(NAD): 4300 ± 530 µM
EcIMPDH/WT; read-out: Km(NAD), EcIMPDH/WT, fixed 1.2 mM IMP, 50 nM enzyme
  Km: 210 ± 20 µM
AbIMPDH; AbIMPDH, substrate inhibition by NAD, fixed 1.2 mM IMP
  Kii(NAD): 10600 ± 1100 µM
AbIMPDH; read-out: Km(NAD), AbIMPDH, fixed 1.2 mM IMP, 50 nM enzyme
  Km: 208 ± 17 µM

## Nc1nc2c(ncn2[C@@H]2O[C@H](CO)[C@@H](O)[C@H]2O)c(=O)[nH]1 [guanosine]
[1]; strain JME129 (wild-type guaB), growth with glucose (Figure S6)
  Effect of added guanosine on inhibition by 4-hydroxybenzaldehyde: relieved inhibition
[1]; strain with wild-type IMPDH, 1 g/L coumarate, 5 mg/L guanosine
  Effect of added guanosine on growth with coumarate: increased growth with coumarate
